From article PMC3106293 (Xenobiotica; the fate of foreign compounds in biological …, 2009) come the findings set out here.

Where two headings read alike, the source gives them in different places.

The test system of series [1] is human intestine cytosolic SULTs. Put plainly: Inhibition of oestradiol sulfation by human intestine cytosol. The conditions noted are these: read-out: IC50, Oestradiol sulfation, Cytosol, substrate 0.15 μM oestradiol. The format is biochemical. The procedure, abridged: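 [3H]oestradiol (0.15 μM final) sulfation by 100 μg intestine cytosol from a person. Buffer 50 mM Tris (pH 6.2) with 20 μM PAPS. Test compound in DMSO (1% v/v final), 0.01–1000 μM. Reaction 30 min at 37°C, quenched with 0.25 M Tris (pH 8.7), chloroform-extracted twice, aqueous phase counted by scintillation. IC50 from a Hill-slope fit; mean ± SD of three determinations.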

Series [2] deals with sulfotransferases (SULTs) in human intestine cytosol. Put plainly: Sulfation of flavonoids by human intestine cytosol. Format: in vitro ADME. The conditions noted are these: for Km at 30 min: male, human, human intestine cytosol, pH 6.2. The procedure, abridged:
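Cytosol (50 μg) from a person was incubated in 50 mM sodium phosphate pH 6.2 with 5 mM pNPS, 20 μM PAPS and test compound at 1 μM up to 1000 μM (upper limit varying by compound). After 30 min at 37°C, the reaction was stopped with 0.25 M Tris pH 8.7 and read at 401 nm. Product formation was linear with time. Km came from a Michaelis–Menten fit; means ± SD of three determinations.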

The target in series [3] is T1, hSULT1A1 (Homo sapiens, UniProt P50225). As to the kind of experiment: Inhibition of 2-naphthol sulfation by recombinant hSULT1A1. The format is biochemical. The procedure, abridged:
(§1)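 Test compound was added in DMSO (1% v/v final). Labelled substrates: [14C]2-naphthol 0.1 mM for hSULT1A1, [3H]DHEA 2 μM for hSULT2A1, [3H]oestradiol 0.15 μM for hSULT1E1. Incubated 30 min at 37°C, stopped with Tris pH 8.7, chloroform-extracted twice, aqueous phase scintillation-counted. IC50 from Hill-slope fit; three determinations.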

The test system of series [4] is human intestine cytosol (SULT1A1 and SULT1A3). As to the kind of experiment: Inhibition of 2-naphthol sulfation by human intestine cytosol. Format: biochemical. The conditions noted are these: read-out: IC50, 2-Naphthol sulfation, Cytosol, substrate 100 μM 2-naphthol. The procedure, abridged: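 Radioactive assay in 50 mM Tris (pH 6.2) with 20 μM PAPS and [14C]2-naphthol (0.1 mM final). Enzyme source: 100 μg intestine cytosol from a person. Test compound in DMSO (1% v/v final), 0.01–1000 μM. Incubated 30 min at 37°C, stopped with 0.25 M Tris (pH 8.7), extracted twice with chloroform, aqueous phase scintillation-counted. IC50 fitted with a Hill-slope equation; mean ± SD of three determinations.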

The target in series [5] is T2, hSULT1A3 (Homo sapiens, UniProt P0DMM9). Put plainly: Sulfation of flavonoids by recombinant hSULT1A3.
T2 sequence (P0DMM9 whole entry): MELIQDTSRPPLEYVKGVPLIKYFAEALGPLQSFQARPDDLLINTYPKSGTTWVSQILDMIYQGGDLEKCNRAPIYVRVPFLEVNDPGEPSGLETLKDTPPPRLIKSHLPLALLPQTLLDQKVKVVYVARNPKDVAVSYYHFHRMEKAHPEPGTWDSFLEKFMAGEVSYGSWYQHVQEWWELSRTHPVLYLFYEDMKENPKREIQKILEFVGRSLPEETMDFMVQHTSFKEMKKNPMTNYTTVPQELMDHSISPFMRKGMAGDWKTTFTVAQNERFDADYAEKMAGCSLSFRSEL
For a further series, the target named is T3, hSULT1E1 (Homo sapiens, UniProt P49888).
T3 sequence (P49888 1-294): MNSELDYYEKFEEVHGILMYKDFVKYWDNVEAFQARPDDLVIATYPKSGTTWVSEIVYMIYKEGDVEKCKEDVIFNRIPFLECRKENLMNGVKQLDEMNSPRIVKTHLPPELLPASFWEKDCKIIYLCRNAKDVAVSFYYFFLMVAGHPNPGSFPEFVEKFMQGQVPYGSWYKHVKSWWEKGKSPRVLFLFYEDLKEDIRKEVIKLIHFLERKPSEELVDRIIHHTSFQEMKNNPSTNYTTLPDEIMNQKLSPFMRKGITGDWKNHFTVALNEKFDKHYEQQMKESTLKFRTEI
As to the kind of experiment: Inhibition of oestradiol sulfation by recombinant hSULT1E1. The format is biochemical. The conditions noted are these: for Inhibition of hSULT1E1-catalysed oestradiol sulfation (in words): substrate 0.15 μM oestradiol, concentration range 1–1000 μM. The procedure, abridged: as §1

A further series addresses T4, hSULT2A1 (Homo sapiens, UniProt Q06520).
T4 sequence (Q06520 1-285): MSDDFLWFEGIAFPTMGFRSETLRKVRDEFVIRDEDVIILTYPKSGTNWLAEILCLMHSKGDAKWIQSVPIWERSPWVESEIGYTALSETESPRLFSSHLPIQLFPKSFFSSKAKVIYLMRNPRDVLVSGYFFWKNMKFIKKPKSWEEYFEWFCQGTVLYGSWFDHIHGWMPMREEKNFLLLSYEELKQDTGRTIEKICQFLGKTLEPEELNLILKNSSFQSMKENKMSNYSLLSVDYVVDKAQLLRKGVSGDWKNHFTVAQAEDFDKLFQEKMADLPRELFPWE
As to the kind of experiment: Inhibition of DHEA sulfation by recombinant hSULT2A1. The format is biochemical. The conditions noted are these: for Inhibition of hSULT2A1-catalysed DHEA sulfation (in words): substrate 2 μM DHEA, concentration range 1–1000 μM. The procedure, abridged: as §1

In series [6] the target is T2, hSULT1A3. Put plainly: Inhibition of dopamine sulfation by recombinant hSULT1A3. Format: biochemical.
The target of series [7] is T1, hSULT1A1. Put plainly: Sulfation of flavonoids by recombinant hSULT1A1. The format is in vitro ADME.
Series [8] deals with T1, hSULT1A1. Put plainly: Inhibition of oestradiol sulfation by recombinant hSULT1A1. The format is biochemical.
Setting [9] is: flavonoid as substrate, Michaelis–Menten equation (1), 1–1000 μM catechin, 1–1000 μM epicatechin, 1–128 μM hesperetin, 1–32 μM eriodictyol.
Setting [10] is: flavonoid as substrate, substrate inhibition equation (2).
[11] abbreviates: flavonoid as substrate, substrate inhibition equation (2), listed as hesperetin.
The mark [12] stands for this setting: flavonoid as substrate, substrate inhibition equation (2), listed as catechin.
Where [13] appears, read: substrate inhibition constant of flavonoid sulfation, equation (2).

T1 sequence (P50225 whole entry): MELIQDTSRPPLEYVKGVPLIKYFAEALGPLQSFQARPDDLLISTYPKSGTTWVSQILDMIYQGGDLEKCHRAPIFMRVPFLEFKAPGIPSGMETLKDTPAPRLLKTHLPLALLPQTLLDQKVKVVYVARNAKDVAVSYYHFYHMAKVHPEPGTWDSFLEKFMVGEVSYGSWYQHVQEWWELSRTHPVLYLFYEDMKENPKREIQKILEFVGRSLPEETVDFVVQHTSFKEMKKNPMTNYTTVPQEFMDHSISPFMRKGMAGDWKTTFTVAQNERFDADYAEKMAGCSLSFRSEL

Regarding `O=C1C[C@@H](c2ccc(O)c(O)c2)Oc2cc(O)cc(O)c21` [Eriodictyol, eriodictyol], the 50% inhibitory concentration (IC50) in series [1] turned out to be 11.8 ± 2 µM; on hSULT1A1 [3], 15.2 ± 0.9 µM; in series [4], 28.9 ± 4.1 µM; at hSULT1E1 it was 677 ± 120 µM; at hSULT2A1 it was 139 ± 8.8 µM; on hSULT1A3 [6], 14.7 ± 8.9 µM. Moreover, the Vmax in [2] (setting [9]) was 19.4 ± 2.4 nmol/mg/min; at hSULT1A3 [5] (setting [10]), 269 nmol/mg/min; at hSULT1A1 [7] (setting [10]), 98.6 nmol/mg/min. Moreover, the Michaelis constant (Km) at 30 min in series [2] was found to be 220 ± 28 µM. Moreover, the Ki on hSULT1A3 [5] amounted to 4.6 ± 0.02 µM; at hSULT1A1 [7], 6.1 ± 0.14 µM.

For the molecule `Oc1cc(O)c2c(c1)O[C@H](c1ccc(O)c(O)c1)[C@H](O)C2` [Epicatechin, (−)epicatechin], the IC50 in series [1] turned out to be 22.7 ± 5.6 µM; on hSULT1A1 [3] it was 42.5 ± 8.5 µM; in [4] it was 157 ± 37.6 µM; at hSULT1A1 [8], 6.1 ± 1 µM; on hSULT1A3 [6] it was 117 ± 12.9 µM. For the same molecule, the maximal velocity (Vmax) in series [2] (setting [9]) was found to be 4.2 ± 0.2 nmol/mg/min; at hSULT1A3 [5] (setting [10]), 442 nmol/mg/min; at hSULT1A1 [7] (setting [10]), 188 nmol/mg/min. Further, the Km at 30 min in [2] was determined as 149 ± 9.2 µM. The figures for the Ki at hSULT1A3 [5] and at hSULT1A1 [7] were 9.5 ± 0.21 µM and 8.7 ± 3.07 µM, respectively. For the same molecule, the entries for the “Inhibition of hSULT1E1-catalysed oestradiol sulfation (in words)” value at hSULT1E1 (listed as (−)epicatechin) and at hSULT1E1 (listed as epicatechin) were “did not significantly inhibit” and “not inhibited”, respectively. The “Inhibition of hSULT2A1-catalysed DHEA sulfation (in words)” value was “did not significantly inhibit” at hSULT2A1 (listed as (−)epicatechin) and “not inhibited” on hSULT2A1 (listed as epicatechin).

As for `COc1ccc([C@@H]2CC(=O)c3c(O)cc(O)cc3O2)cc1O` [Hesperetin], the IC50 in series [1] was found to be 3.6 ± 0.4 µM; at hSULT1A1 [3], 23.4 ± 5.75 µM; in [4], 32.2 ± 3.6 µM; at hSULT1E1 it was 90.4 ± 11.5 µM; at hSULT2A1 it was 152 ± 14.9 µM; at hSULT1A3 [6] it was 20.8 ± 8.1 µM. Besides, the Vmax turned out to be 8.9 ± 0.3 nmol/mg/min in [2] (setting [9]), 303 ± 5.8 nmol/mg/min on hSULT1A3 [5] (setting [10]), 303 nmol/mg/min at hSULT1A3 [5] (setting [11]) and 92.7 nmol/mg/min on hSULT1A1 [7] (setting [11]). The Km at 30 min in series [2] was found to be 66 ± 3.3 µM. Further, the Ki at hSULT1A3 [5] came to 4.2 ± 0.06 µM; at hSULT1A1 [7], 3.7 ± 0.11 µM.

On to `Oc1cc(O)c2c(c1)OC(c1ccc(O)c(O)c1)C(O)C2` (single isomer, unassigned; (+)) [Catechin, (+)catechin], for which the IC50 in series [1] is 10.1 ± 1.7 µM; on hSULT1A1 [3] (read-out: IC50, 2-Naphthol sulfation, hSULT1A1, substrate 100 μM 2-naphthol), 8.4 ± 3.3 µM; in [4], 67.1 ± 6.3 µM; at hSULT1A1 [8] (read-out: IC50, Oestradiol sulfation, hSULT1A1, substrate 0.15 μM oestradiol), 2.6 ± 0.4 µM; at hSULT1A3 [6] (read-out: IC50, Dopamine sulfation by hSULT1A3, substrate 50 μM dopamine) it was 82.5 ± 31.5 µM. The figures for the Km (in series [2] (setting [9]); at hSULT1A3 [5] (setting [10]); on hSULT1A1 [7] (setting [10])) were 104 ± 7.3 µM, 236 ± 5.6 µM and 165 ± 8.1 µM, respectively. Also, the Vmax in series [2] (setting [9]) is 6.7 ± 0.02 nmol/mg/min; at hSULT1A3 [5] (setting [10]) it was 342 ± 8.2 nmol/mg/min; at hSULT1A3 [5] (setting [12]), 342 nmol/mg/min; on hSULT1A1 [7] (setting [10]) it was 187 ± 9.9 nmol/mg/min; at hSULT1A1 [7] (setting [12]), 187 nmol/mg/min. Also, the values for the Ki on hSULT1A3 [5] (setting [13]) and on hSULT1A1 [7] (setting [13]) were 8 ± 0.29 µM and 6.37 ± 0.22 µM, respectively. Also, the “Inhibition of hSULT1E1-catalysed oestradiol sulfation (in words)” value at hSULT1E1 (listed as (+)catechin) is on record as “did not significantly inhibit”; at hSULT1E1 (listed as catechin), “not inhibited”. Besides, the “Inhibition of hSULT2A1-catalysed DHEA sulfation (in words)” value on hSULT2A1 (listed as (+)Catechin) was “did not significantly inhibit”; at hSULT2A1 (listed as catechin), “not inhibited”.

As usually defined, the IC50 is the concentration needed to halve the response being measured. A word on the Vmax: it is the top rate of the reaction or transport when substrate is in excess. The Km is the concentration of substrate that gives half-maximal velocity.
